Calls of active or inactive are those of the source. The rule behind the calls is not given here.
Key:
[1] = target: T1, Muscarinic acetylcholine receptor M2 (Homo sapiens) (UniProt P08172); experiment: Agonist activity at human muscarinic acetylcholine receptor M2 expressed in HEK293 cells coexpressing HA tagged Galpha-protein qi5 assessed as induction of IP1 accumulation measured after 1 hr by HTRF assay; assay type: functional, cell-based
T1 sequence (whole entry): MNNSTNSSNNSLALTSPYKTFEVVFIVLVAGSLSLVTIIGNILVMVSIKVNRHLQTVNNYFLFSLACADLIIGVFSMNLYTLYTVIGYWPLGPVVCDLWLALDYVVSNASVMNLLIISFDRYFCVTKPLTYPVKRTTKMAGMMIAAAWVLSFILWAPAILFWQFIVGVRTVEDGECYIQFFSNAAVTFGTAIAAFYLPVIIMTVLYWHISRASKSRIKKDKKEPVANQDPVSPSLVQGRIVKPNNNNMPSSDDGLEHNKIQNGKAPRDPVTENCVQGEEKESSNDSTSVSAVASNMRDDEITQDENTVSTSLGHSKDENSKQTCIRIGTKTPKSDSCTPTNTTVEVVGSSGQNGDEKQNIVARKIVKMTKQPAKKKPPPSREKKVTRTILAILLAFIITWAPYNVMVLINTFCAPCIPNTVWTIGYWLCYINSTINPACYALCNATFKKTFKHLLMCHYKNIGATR
Procedure, shortened: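 HEK-293 transiently cotransfected with human M2R and Gαqi5-HA, seeded 24 h before assay (10000 cells/well). Compounds in stimulation buffer (1 pM–100 μM final) 1 h at 37 °C; IP1 read by HTRF (620/670 nm, excitation 330 nm) after 60 min with detection reagents at rt. Duplicate, three experiments, carbachol as reference.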

[2] = target: T2, Muscarinic acetylcholine receptor M2 (Homo sapiens, UniProt P08172); experiment: (§1) Competitive antagonist activity at human muscarinic acetylcholine receptor M2 expressed in HEK293 cells coexpressing HA tagged Galpha-protein qi5 assessed as inhibition of 0.1 uM carbachol-induced IP1 accumulation preincubated for 30 mins followed by carbachol addition measured after 1 hr by HTRF assay; assay type: functional, cell-based
T2 sequence (P08172 whole entry): T1 sequence (whole entry)
Procedure, shortened: (§2)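 HEK-293 transiently cotransfected with human M2R and Gαqi5-HA. Cells preincubated 30 min with antagonist, then carbachol added (final 0.1, 0.3, 1 or 10 μM), 1 h at 37 °C. IP1 detected by HTRF (620/670 nm emission, 330 nm excitation). At least four independent experiments, each in duplicate.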

[3] = target: T1, Muscarinic acetylcholine receptor M2 (Homo sapiens); experiment: as §1; assay type: functional, cell-based; procedure, shortened: as §2
[4] = target: T2, Muscarinic acetylcholine receptor M2; experiment: Displacement of [3H]UR-AP060 from human muscarinic acetylcholine receptor M2 expressed in CHOK9 cell homogenate after 3 hrs by liquid scintillation counting assay
[5] = target: T1, Muscarinic acetylcholine receptor M2 (Homo sapiens); experiment: Binding affinity to human muscarinic acetylcholine receptor M2 expressed in CHOK9 cells assessed as association rate constant incubated up to 140 mins by liquid scintillation counting assay; assay type: cell-based; conditions: tested as the 3H-labelled form
[6] = target: T1, Muscarinic acetylcholine receptor M2 (Homo sapiens); experiment: Binding affinity to human muscarinic acetylcholine receptor M2 expressed in live adherent CHOK9 cells after 2 hrs by liquid scintillation counting assay; assay type: cell-based; conditions: tested as the 3H-labelled form
Procedure, shortened: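 Live adherent CHO-hM2 cells in L15 medium with 1% BSA, 23 ± 1 °C, 2 h incubation. Competition at 2 nM radioligand; additional 4, 8, 15 and 30 nM in W84 experiments. […] Saturation data fitted one-site; competition by four-parameter logistic fits; at least three experiments in triplicate.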

[7] = target: T1, Muscarinic acetylcholine receptor M2 (Homo sapiens); experiment: Antagonist activity at human muscarinic acetylcholine receptor M2 expressed in HEK293 cells coexpressing HA tagged Galpha-protein qi5 assessed as inhibition of 0.3 uM carbachol-induced IP1 accumulation preincubated for 30 mins followed by carbachol addition measured after 1 hr by HTRF assay; assay type: functional, cell-based; procedure, shortened: as §2
[8] = target: Muscarinic acetylcholine receptor M3 (Homo sapiens, UniProt P20309); experiment: Displacement of [3H]NMS from human muscarinic acetylcholine receptor M3 expressed in CHOK9 cells after 3 hrs by liquid scintillation counting assay; assay type: cell-based
Chain of Muscarinic acetylcholine receptor M3 (P20309 whole entry): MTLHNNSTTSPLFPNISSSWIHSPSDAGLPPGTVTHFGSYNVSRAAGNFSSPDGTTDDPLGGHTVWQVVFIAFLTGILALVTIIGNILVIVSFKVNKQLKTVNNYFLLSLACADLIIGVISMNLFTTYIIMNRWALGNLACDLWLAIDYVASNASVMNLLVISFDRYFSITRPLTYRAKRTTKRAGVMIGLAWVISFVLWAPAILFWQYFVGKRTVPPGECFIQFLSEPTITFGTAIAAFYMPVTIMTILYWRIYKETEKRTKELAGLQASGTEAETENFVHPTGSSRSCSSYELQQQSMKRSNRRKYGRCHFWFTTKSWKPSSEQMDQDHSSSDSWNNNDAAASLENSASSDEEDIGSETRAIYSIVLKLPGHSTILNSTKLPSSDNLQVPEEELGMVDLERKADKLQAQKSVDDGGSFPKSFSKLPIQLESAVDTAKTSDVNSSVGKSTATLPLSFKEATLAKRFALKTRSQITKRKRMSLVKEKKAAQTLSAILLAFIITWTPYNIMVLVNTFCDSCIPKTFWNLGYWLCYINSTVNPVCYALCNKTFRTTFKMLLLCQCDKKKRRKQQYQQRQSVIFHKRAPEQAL

[9] = Chemical stability of the compound in PBS buffer at pH 7.4 after 48 hrs by HPLC analysis; assay type: physicochemical; conditions: pH 7.4, 48 h
Procedure, shortened: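 Compound at 100 μM final (from 10 mM stock) in PBS pH 7.4 at 22 ± 1 °C; samples taken at 0, 24 and 48 h, mixed with acetonitrile/1% aq TFA 2:8, analysed by RP-HPLC at 220 nm.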

[10] = target: T2, Muscarinic acetylcholine receptor M2; experiment: Displacement of [3H]UNSW-MK259 from human muscarinic acetylcholine receptor M2 expressed in CHOK9 cells after 3 hrs by liquid scintillation counting assay; assay type: cell-based
[11] = target: T1, Muscarinic acetylcholine receptor M2 (Homo sapiens); experiment: Binding affinity to human muscarinic acetylcholine receptor M2 expressed in CHOK9 cell homogenate after 2 hrs by liquid scintillation counting assay; conditions: tested as the 3H-labelled form
Procedure, shortened: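 CHO-hM2 cell homogenates (25–30 μg protein/well) in L15 medium with 1% BSA, 23 ± 1 °C, 2 h with tritiated dimeric radioligand. Competition used 0.5 nM radioligand; additional 0.4, 1, 2 and 4 nM in W84 experiments. […] Four-parameter logistic fits; at least three experiments in triplicate.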

[12] = target: T2, Muscarinic acetylcholine receptor M2; experiment: as §1, with “10” for “0.1”; assay type: functional, cell-based; procedure, shortened: as §2
[13] = target: T1, Muscarinic acetylcholine receptor M2 (Homo sapiens); experiment: as §1, with “10” for “0.1”; assay type: functional, cell-based; procedure, shortened: as §2

Activity [1]: inactive
IC50 [2]: 16.6 nM
inhibition [3]: Dose-dependent effect
Ki [4]: 1.05 nM
K [5]: 933000 M⁻¹ s⁻¹
Bmax (disintegrations/minute) [6]: 1200
inhibition [7]: Dose-dependent effect
pKb [7]: 7.36
Ki [8]: 15.5 nM
Stability [9]: Stable
Ki [10]: 0.107 nM
Bmax (disintegrations/minute) [11]: 620
IC50 [12]: 263 nM
inhibition [13]: Dose-dependent effect
Structure (SMILES): CCC(=O)NCc1cc(C(=O)NCCNC(=O)CCc2cn(CCCCC3CCN(CC(=O)N4c5ccccc5NC(=O)c5ccccc54)CC3)cn2)cc(C(=O)NCCNC(=O)CCc2cn(CCCCC3CCN(CC(=O)N4c5ccccc5NC(=O)c5ccccc54)CC3)cn2)c1.O=C(O)C(F)(F)F.O=C(O)C(F)(F)F.O=C(O)C(F)(F)F.O=C(O)C(F)(F)F

Reference: ChEMBL document CHEMBL4049434, “Radiolabeled Dibenzodiazepinone-Type Antagonists Give Evidence of Dualsteric Binding at the M2 Muscarinic Acetylcholine Receptor” (J Med Chem, 2017)
